A selection: hits, their analogues and other compounds. The true share with any hit is near 2.7%.
OX1R antag-1: OX1R (HCRTR1) antagonists, primary screen, fluorescence, CHO/OX1R cells, Fluo-8 calcium, orexin A | Orexin/Hypocretin receptor type 1 (Homo sapiens), O43613 | Fluo-8 calcium fluorescence | inhibition, % at 5 µM | 330,000 tested, 0.43% active;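 active means inhibition above its plate's threshold, mean inhibition of all tested compounds on the plate plus 3 SD, cut at about 37% in these data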
OX1R antag-2: antagonists of human orexin 1 receptor (OX1R). Orexin/Hypocretin receptor type 1 (Homo sapiens), O43613. OX1R-expressing cells, FRET antagonist read-out. inhibition, % at 6.6 µM. 330,000 tested, 1.8% active. AID 485270, 2010; in the data active means inhibition mostly above about 38%, no sharp cut-off; inactive means mostly below about 40%
CHO parental Ca: ATP-evoked calcium signal inhibitors, parental CHO, primary screen, counter-screen for OX1R antagonist project, cell-based, fluorescence, Fluo-8 calcium dye; AID 463079, 2010; parental CHO-K1, ATP-induced calcium, Fluo-8 fluorescence; inhibition, % at 5.6 µM; 330,000 tested, 0.63% active;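 active means inhibition above that plate's mean sample inhibition plus 3 SD, cut at about 26% in these data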
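Assay system – parental CHO cells · Reagent – ATP stimulus · Detection – intracellular calcium via Fluo-8 no-wash fluorescent dye · Evaluation – percent inhibition of ATP-evoked calcium rise, normalized to controls · Controls – ATP wells versus no-ATP DMSO wells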
V1aR counter: agonists of human V1a receptor, primary screen, counter-screen for OXTR agonist project, fluorescence, CHO-V1R cells; 320,000 tested, 0.25% active; Fluo-8 calcium fluorescence, agonist mode; 0% DMSO, 100% 3 nM vasopressin; AID 2797, 2010; activation, % at 3 µM; Vasopressin V1a receptor (Homo sapiens), P37288;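 active means activation above the mean activation of all tested compounds plus 3 SD, per screening run, cut at about 20% in these data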;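 further: signal is peak over basal fluorescence ratio across a 100 second FLIPR read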
OXTR potentiate: human OXTR potentiators, primary screen, fluorescence, CHO-OTR cells, Fluo-8 calcium. Fluo-8 calcium fluorescence, potentiator mode; 0% = oxytocin EC15, 100% = EC100. Oxytocin receptor (Homo sapiens), P30559. activation, % at 3 µM. AID 2445, 2010. 320,000 tested, 0.061% active;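 active means activation above that plate's cutoff, the mean activation of tested compounds plus 3 SD, cut at about 6.6% in these data, passing the limit was not always enough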
Target sequence (P30559 whole entry, looked up): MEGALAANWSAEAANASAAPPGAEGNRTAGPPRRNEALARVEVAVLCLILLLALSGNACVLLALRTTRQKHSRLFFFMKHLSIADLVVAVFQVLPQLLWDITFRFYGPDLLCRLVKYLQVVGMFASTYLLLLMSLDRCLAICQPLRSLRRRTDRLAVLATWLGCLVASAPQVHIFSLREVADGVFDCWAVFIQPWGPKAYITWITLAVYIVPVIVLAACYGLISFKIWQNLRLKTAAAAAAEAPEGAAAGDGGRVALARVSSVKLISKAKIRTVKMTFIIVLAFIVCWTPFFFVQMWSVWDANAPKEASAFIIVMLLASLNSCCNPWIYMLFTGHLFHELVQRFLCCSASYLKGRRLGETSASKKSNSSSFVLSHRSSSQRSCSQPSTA
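Material: human OTR in CHO cells. Compound: 3.0 µM, one dose. Timing: compound 6 min at room temperature before oxytocin, 100 s read. Evaluation: % activation of max/min ratio relative to oxytocin controls. Replication: single well per compound, singlicate. Signal: Fluo-8 calcium dye fluorescence.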
OXTR agonist: human OXTR agonists, primary screen, fluorescence, CHO-OTR cells, Fluo-8 calcium | Oxytocin receptor (Homo sapiens), P30559 | Fluo-8 calcium fluorescence; normalized: DMSO 0%, oxytocin 100% | activation, % at 3 µM | 320,000 tested, 0.32% active | AID 2435, 2010;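 active means activation above the mean of all tested compounds plus 3 SD, cutoff set per screening run, cut at about 20% in these data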;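 further: peak over basal fluorescence ratio from a 100 s FLIPR kinetic read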
OX1R Fluo8 conf: OX1R (HCRTR1) antagonists, confirmation, fluorescence, CHO/OX1R cells, Fluo-8 calcium, orexin A | inhibition, % at 5 µM | AID 492963, 2010 | 1,100 tested, 38% active | orexin A calcium Fluo-8 fluorescence | shares compounds with OX1R antag-1; in the data active means inhibition above about 29%
CHO Ca triplic: ATP-evoked calcium inhibition in parental CHO, counter-screen for OX1R antagonist project, cell-based, fluorescence, CHO-K1, triplicate; shares compounds with OX1R antag-1; ATP-induced calcium, Fluo-8 fluorescence; inhibition, % at 5.6 µM; 1,100 tested, 9.3% active;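 active means inhibition above a per-plate limit, the mean inhibition of that plate's test compounds plus 3 SD, cut at about 25% in these data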
OX1R HTRF confirm: OX1R (HCRTR1) antagonists, confirmation, cell-based, HTRF | shares compounds with OX1R antag-2 | OX1R-expressing cells, HTRF antagonist assay | inhibition, % at 6.6 µM | 1,800 tested, 49% active | AID 492964, 2010; in the data active means inhibition above about 55%;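 further: CHO cells expressing OX1R stimulated with orexin A at about EC80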
CHO-K1 HTRF cnt: signal inhibition in parental CHO-K1 cells, counter-screen for OX1R antagonist project, cell-based, HTRF | shares compounds with OX1R antag-2 | HTRF counterscreen | inhibition, % at 6.6 µM | 1,800 tested, 48% active; in the data active means inhibition above about 17%
Each line names hits and unclear results; the compound was inactive in the other large screens (follow-up assays come after a bar, where shown).

O=C(Nc1cc(Cl)ccc1N1CCCC1)C1=NN(c2ccccc2)C(=O)CC1	none
O=S(=O)(NCc1ccccc1)c1ccc(S(=O)(=O)N(Cc2ccccn2)C2CCCC2)cc1	OX1R antag-1 50.2 | OX1R Fluo8 conf inactive | CHO Ca triplic inactive
COc1ccc(CN2CC[C@H]3C=CC[C@@H](C(=O)Nc4ccc(Cl)c(C(F)(F)F)c4)[C@H]3C2=O)cc1OC	OX1R antag-1 63, OX1R antag-2 86 | OX1R Fluo8 conf 70 | CHO Ca triplic inactive | OX1R HTRF confirm 89 | CHO-K1 HTRF cnt inactive
COc1ccc(OC)c(NC(=O)c2csc(Cl)c2OC)c1	OX1R antag-1 80, OX1R antag-2 105 | OX1R Fluo8 conf inactive | CHO Ca triplic inactive | OX1R HTRF confirm 82 | CHO-K1 HTRF cnt inactive
N#Cc1ccccc1NC(=O)C(=O)NCC1CCCN1S(=O)(=O)c1cccs1 (stereo unspecified)	none | OX1R Fluo8 conf inactive | CHO Ca triplic inactive
CCCOP(=O)(OCCC)C(Nc1ccc(C(C)C)cc1)c1ccc([N+](=O)[O-])cc1 (stereo unspecified)	OX1R antag-1 54.5 | OX1R Fluo8 conf inactive | CHO Ca triplic inactive
CCCCNC(=O)[C@@H]1CC=C[C@@H]2CCN(Cc3ccc(Cl)c(Cl)c3)C(=O)[C@@H]21	OX1R antag-1 47, OX1R antag-2 91 | OX1R Fluo8 conf inactive | CHO Ca triplic inactive | OX1R HTRF confirm 75 | CHO-K1 HTRF cnt inactive
COc1ccc(CC(=O)Nc2ccc(OC)nc2)cc1	none
COc1ccc(OC)c(/C=N/NC(=O)c2cc3c(OC)cccc3[nH]2)c1	OX1R antag-1 71, OX1R antag-2 101 | OX1R Fluo8 conf 32 | CHO Ca triplic inactive | OX1R HTRF confirm 89 | CHO-K1 HTRF cnt inactive
C#CCOCCOCCOCCNc1nc(N2CCOCC2)nc(N2CCN(C(=O)CCCCCCCCCCNC(=O)[C@H](CO)n3cc(CCCCCN)nn3)CC2)n1	none
COc1ccc(OC)c(NC(=O)c2cc(OC(C)=O)cc(C(=O)Nc3cc(OC)ccc3OC)c2)c1	OX1R antag-2 85 | OX1R Fluo8 conf 54 | CHO Ca triplic inactive | OX1R HTRF confirm 85 | CHO-K1 HTRF cnt inactive
N#CCCn1cc(/C=N/NC(N)=S)c(-c2ccc(-c3ccccc3)cc2)n1	none | OX1R Fluo8 conf inactive | CHO Ca triplic inactive
Cn1c(CNc2nc(-c3ccccc3)cs2)nnc1SCC(=O)N1CCc2ccccc21	OX1R antag-1 47, OX1R antag-2 80 | OX1R Fluo8 conf inactive | CHO Ca triplic inactive | OX1R HTRF confirm inactive | CHO-K1 HTRF cnt inactive
CN(C)c1ccc(/C=C/c2ccc3ccccc3n2)cc1	OX1R antag-1 62.2, OX1R antag-2 75.2 | OX1R Fluo8 conf 52.2 | CHO Ca triplic inactive | OX1R HTRF confirm 80.1 | CHO-K1 HTRF cnt inactive
CNc1ccc(Oc2c(F)c(F)nc(F)c2F)cc1	none | OX1R Fluo8 conf inactive | CHO Ca triplic inactive
CN(Cc1c(C(=O)N/N=C/c2cccc(O)c2)nnn1-c1nonc1N)c1ccccc1	OX1R antag-1 84, OX1R antag-2 87 | OX1R Fluo8 conf 71 | CHO Ca triplic inactive | OX1R HTRF confirm 88 | CHO-K1 HTRF cnt inactive
CCn1nc(C(=O)OCC(=O)N(CCC#N)c2ccccc2)c2ccccc2c1=O	none
Cc1cc(O)cc2c(=O)c3ccccc3sc12	OX1R antag-1 52.3, OX1R antag-2 86.2 | OX1R Fluo8 conf 55.9 | CHO Ca triplic inactive | OX1R HTRF confirm 92.0 | CHO-K1 HTRF cnt inactive
CC(C)COc1ccc(CNC(=S)NCc2ccccc2)cc1	none
O=C(CN1C(=O)S/C(=C/c2ccncc2)C1=O)N1CCOCC1	none
Cc1cc(C(=O)NNC(=O)c2ccccc2[N+](=O)[O-])c(C)o1	none
Cc1ccc(/C=N/NC(=O)c2cccs2)cc1[N+](=O)[O-]	OX1R antag-2 109 | OX1R Fluo8 conf inactive | CHO Ca triplic inactive | OX1R HTRF confirm 92 | CHO-K1 HTRF cnt inactive
C/C(=N\NC(=O)c1nnn(-c2nonc2N)c1CN(C)c1ccccc1)c1cccs1	OX1R antag-2 53 | OX1R Fluo8 conf inactive | CHO Ca triplic inactive | OX1R HTRF confirm 79 | CHO-K1 HTRF cnt inactive
COCCNC(=O)C(c1ccc(C)cc1)N(Cc1cccs1)C(=O)CCC(=O)Nc1ccccn1 (stereo unspecified)	OX1R antag-2 75.3 | OX1R Fluo8 conf inactive | CHO Ca triplic inactive | OX1R HTRF confirm 82.1 | CHO-K1 HTRF cnt inactive
COc1cc(NC(=O)[C@@H]2CCCN2S(=O)(=O)c2cccc3cccnc23)cc(OC)c1OC	none
O=C(CCC(=O)OCC(F)(F)C(F)F)Nc1ccccc1F	none
COc1ccc(Cl)cc1C(=O)OCC(=O)NCCNC(=O)COC(=O)c1cc(Cl)ccc1OC	OX1R antag-2 59 | OX1R Fluo8 conf inactive | CHO Ca triplic 42 | OX1R HTRF confirm 71 | CHO-K1 HTRF cnt inactive
CSc1ccccc1NC(=O)C1=CC(c2cccs2)=NS(=O)(=O)N1C	none
COc1ccc2oc(C(=O)OCC(=O)N3CC(C)CC(C)C3)c(C)c2c1 (stereo unspecified)	none
CCN(CC)S(=O)(=O)c1ccc(N=NC2=C(O)CC(C)(C)CC2=O)cc1	none
CN(C)C(=O)C(=O)c1c(-c2ccccc2)cc2ccccn12	none
Cc1ccc(S(=O)(=O)N2CCN(c3ccccc3)CC2)cc1C(=O)NC1CCCCC1	none
CCOc1ccc(/C=N/NC(=O)c2cc3c(OC)cc(OC)cc3[nH]2)cc1OC	OX1R antag-2 81 | OX1R Fluo8 conf 42 | CHO Ca triplic inactive | OX1R HTRF confirm 89 | CHO-K1 HTRF cnt inactive
COc1ccc(C(C)=O)c2c(O)cccc12	none | OX1R Fluo8 conf inactive | CHO Ca triplic inactive
Cc1ccc(S(=O)(=O)Nc2ccc3nc(C)sc3c2)cc1	none
COc1ccc(CCC(=O)NCc2ccccc2OC)cc1	none | OX1R Fluo8 conf inactive | CHO Ca triplic inactive
